Test results taken from ChEMBL document CHEMBL5107950, “Structure-based design of haloperidol analogues as inhibitors of acetyltransferase Eis from Mycobacterium tuberculosis to overcome kanamycin resistance” (RSC Med Chem, 2021).
Converted amounts (≈) assume the structure as drawn.

How the values were obtained:
[1] = biological target: T1, N-acetyltransferase Eis (Mycobacterium tuberculosis (strain ATCC 25618 / H37Rv), UniProt P9WFK7); test: Inhibition of Mycobacterium tuberculosis Eis assessed as Eis-mediated kanamycin acetylation preincubated for 10 mins followed by substrate addition and measured for 2 to 5 mins using acetyl-CoA as substrate in presence of kanamycin by UV-Vis spectroscopy analysis
T1 sequence (P9WFK7 whole entry): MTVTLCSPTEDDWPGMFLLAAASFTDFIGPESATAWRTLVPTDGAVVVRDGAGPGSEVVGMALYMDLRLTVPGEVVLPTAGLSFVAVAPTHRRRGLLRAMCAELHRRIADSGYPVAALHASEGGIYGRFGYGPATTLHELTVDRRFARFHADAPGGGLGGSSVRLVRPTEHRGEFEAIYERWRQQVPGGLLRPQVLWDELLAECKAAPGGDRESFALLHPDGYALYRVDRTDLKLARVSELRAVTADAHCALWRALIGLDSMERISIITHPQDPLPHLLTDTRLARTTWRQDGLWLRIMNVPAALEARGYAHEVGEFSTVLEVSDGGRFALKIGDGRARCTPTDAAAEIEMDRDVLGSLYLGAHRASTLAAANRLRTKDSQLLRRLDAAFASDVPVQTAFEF
Summary of the method: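 Recombinant Eis (1 µM) mixed with KAN (400 µM) in 50 mM Tris-HCl pH 8.0 and preincubated 10 min with 5-fold serially diluted inhibitor (10% DMSO in buffer). Reaction started with AcCoA and DTNB (2 mM each, as added). Absorbance read every 30 s for 20 min. Initial rates (first 2-5 min) fitted to Hill plot for IC50. At least triplicate.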

[2] = system: Mycobacterium tuberculosis; test: Potentiation of kanamycin-induced antibacterial activity against Mycobacterium tuberculosis H37Rv assessed as kanamycin MIC incubated for 1 day followed by kanamycin addition for 6 days and by Alamar blue assay; format: functional; conditions: 168 h, time 7 day
Summary of the method: (§1)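 Mtb in 7H9 + 10% ADC, 0.05% Tween 80, 0.4% glycerol at 37 °C. Inoculum adjusted to OD600 0.2, diluted 1:25. Cells preincubated 24 h at 37 °C with compound (100 µL of 200 µM solution). KAN then added: H37Rv at 2.5 and 1.25 µg/mL; K204 at 10, 5, 2.5, 1.25 µg/mL. Incubated 6 days, AlamarBlue added, colour read at 24 and 48 h. MIC = lowest KAN with no colour change. At least twice in duplicate.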

[3] = system: Mycobacterium tuberculosis; test: Potentiation of kanamycin-induced antibacterial activity against Mycobacterium tuberculosis K204 assessed as kanamycin MIC incubated for 1 day followed by kanamycin addition for 6 days and by Alamar blue assay; format: functional; conditions: K204, 168 h, time 7 day; summary of the method: as §1
[4] = system: Mycolicibacterium smegmatis; test: Antibacterial activity against Mycobacterium smegmatis mc2 155 assessed as inhibition of bacterial growth incubated upto 3 weeks hrs by resazurin dye based double-dilution method; format: functional; conditions: mc2 155, 504 h
Summary of the method: (§2)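 Double-dilution broth MIC. Media: M. smegmatis, Mueller-Hinton; M. abscessus, 7H9 + 0.05% Tween80 + 0.4% glycerol; mc²6230, 7H9 + 0.05% tyloxapol, 0.5% glycerol, 10% OADC, 0.2% casamino acids, 24 µg/mL pantothenate; other mycobacteria, 7H9 + 0.05% Tween80, 0.4% glycerol, 10% ADC. Inoculum from agar set to 0.5 McFarland, then diluted 1:100.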

[5] = system: Mycobacteroides abscessus; test: Antibacterial activity against Mycobacterium abscessus ATCC 19977 assessed as inhibition of bacterial growth incubated upto 3 weeks hrs by resazurin dye based double-dilution method; format: functional; conditions: ATCC 19977, 504 h; summary of the method: as §2
[6] = system: Mycobacterium intracellulare; test: Antibacterial activity against Mycobacterium intracellulare ATCC 13950 assessed as inhibition of bacterial growth incubated upto 3 weeks hrs by resazurin dye based double-dilution method; format: functional; conditions: ATCC 13950, 504 h; summary of the method: as §2
[7] = system: Mycobacterium avium; test: Antibacterial activity against Mycobacterium avium ATCC 25921 assessed as inhibition of bacterial growth incubated upto 3 weeks hrs by resazurin dye based double-dilution method; format: functional; conditions: ATCC 25921, 504 h; summary of the method: as §2
[8] = system: Mycobacterium tuberculosis; test: Antibacterial activity against Mycobacterium tuberculosis H37Ra ATCC NRS22 assessed as inhibition of bacterial growth incubated upto 3 weeks hrs by resazurin dye based double-dilution method; format: functional; conditions: H37Ra ATCC NRS22, 504 h; summary of the method: as §2
[9] = system: Mycolicibacterium smegmatis; test: Synergistic antibacterial activity against Mycobacterium smegmatis mc2 155 assessed as fold reduction in MIC value at 8 ug/ml in presence of spectinomycin by checkerboard assay; format: functional; conditions: dose 8 µg/ml
[10] = system: Mycolicibacterium smegmatis; test: Synergistic antibacterial activity against Mycobacterium smegmatis mc2 155 assessed as fold reduction in MIC value at 8 ug/ml in presence of clarithromycin by checkerboard assay; format: functional; conditions: dose 8 µg/ml
[11] = Metabolic stability in human liver microsomes at 2 to 4 uM incubated for 30 mins by LC-MS/MS analysis; format: ADME, Microsome; conditions: dose 2-4 µM, read-out: Stability
[12] = Metabolic stability in mouse liver microsomes at 2 to 4 uM incubated for 30 mins by LC-MS/MS analysis; format: ADME, Microsome; conditions: dose 2-4 µM, read-out: Stability

| SMILES | IC50 [1] [µM] | MIC [2] [µg/mL] | MIC [3] [µg/mL] | MIC [4] [µM] | MIC [5] [µM] | MIC [6] [µM] | MIC [7] [µM] | MIC [8] [µM] | fold change (FC) [9] | fold change (FC) [10] | remaining at 0.5 h [11] [%] | remaining at 0.5 h [12] [%] |
| --- | --- | --- | --- | --- | --- | --- | --- | --- | --- | --- | --- | --- |
| O=C(CCCN1CCC(O)(c2ccc(F)cc2)CC1)c1ccc(Br)cc1 | 6.6 | ≤ 1.25 | 10 | > 62.5 | > 62.5 | 62.5 (≈ 26.3 µg/mL) | 62.5 (≈ 26.3 µg/mL) | 31.3 (≈ 13.2 µg/mL) | – | – | – | – |
| O=C(CCCN1CCC(O)(c2ccc(F)cc2)CC1)c1ccccc1 | 3.1 | ≤ 1.25 | 10 | > 62.5 | > 62.5 | > 62.5 | > 62.5 | > 62.5 | – | – | – | – |
| N=C(N)NCCCC(=O)c1ccc(F)cc1 | 1.1 | – | – | > 62.5 | > 62.5 | > 62.5 | > 62.5 | 31.3 (≈ 6.99 µg/mL) | – | – | – | – |
| O=C(CCCN1CCC(O)(c2ccccc2)CC1)c1ccc(F)cc1 | 0.85 | – | – | > 62.5 | > 62.5 | > 62.5 | > 62.5 | > 62.5 | – | – | – | – |
| CCc1ccc(C(=O)CCCN2CCC(O)(c3ccc(Cl)cc3)CC2)cc1 | 40 | – | – | 15.6 (≈ 6.02 µg/mL) | 62.5 (≈ 24.1 µg/mL) | 15.6 (≈ 6.02 µg/mL) | 62.5 (≈ 24.1 µg/mL) | 15.6 (≈ 6.02 µg/mL) | – | – | – | – |
| Cc1ccc(C(=O)CCCN2CCC(O)(c3ccc(Cl)cc3)CC2)cc1 | 100 | – | – | 62.6 (≈ 23.3 µg/mL) | > 62.5 | > 62.5 | > 62.5 | 31.3 (≈ 11.6 µg/mL) | – | – | – | – |
| COc1ccc(C(=O)CCCN2CCC(O)(c3ccc(F)cc3)CC2)cc1 | 42 | ≤ 1.25 | > 10 | > 62.5 | > 62.5 | > 62.5 | > 62.5 | > 62.5 | – | – | – | – |
| CC1CC(C)CN(CCCC(=O)c2ccc(C(C)(C)C)cc2)C1 (centres undefined) | 200 | – | – | 62.5 (≈ 19.7 µg/mL) | 62.5 (≈ 19.7 µg/mL) | 62.5 (≈ 19.7 µg/mL) | 62.5 (≈ 19.7 µg/mL) | 31.3 (≈ 9.88 µg/mL) | – | – | – | – |
| O=C(CCCN1CCC(O)(c2ccc(Cl)cc2)CC1)c1ccccc1 | 5.3 | ≤ 1.25 | > 10 | > 62.5 | > 62.5 | > 62.5 | 62.5 (≈ 22.4 µg/mL) | 62.5 (≈ 22.4 µg/mL) | – | – | – | – |
| O=C(CCCN1CC=C(n2c(=O)[nH]c3ccccc32)CC1)c1ccc(F)cc1 [DROPERIDOL] | 12.2 | – | – | > 62.5 | > 62.5 | > 62.5 | > 62.5 | 31.3 (≈ 11.9 µg/mL) | – | – | – | – |
| CC(C)(C)c1ccc(C(=O)CCCN2CCC(O)(c3ccc(F)cc3)CC2)cc1 | 200 | – | – | 62.5 (≈ 24.8 µg/mL) | > 62.5 | 31.3 (≈ 12.4 µg/mL) | 31.3 (≈ 12.4 µg/mL) | 15.6 (≈ 6.2 µg/mL) | 16 | 4 | 50 | 48 |
| O=C(CCCN1CCC(O)(c2ccc(Br)cc2)CC1)c1ccccc1 | 2.2 | ≤ 1.25 | 10 | > 62.5 | > 62.5 | > 62.5 | > 62.5 | 62.5 (≈ 25.1 µg/mL) | – | – | – | – |
| O=C(CCCN1CCC(O)(c2ccc(Br)cc2)CC1)c1ccc(Br)cc1 | > 200 | ≤ 1.25 | > 10 | 31.3 (≈ 15.1 µg/mL) | > 62.5 | > 62.5 | > 62.5 | 7.8 (≈ 3.75 µg/mL) | – | – | – | – |
